ChEMBL document CHEMBL5252546, “Salutaxel, a Conjugate of Docetaxel and a Muramyl Dipeptide (MDP) Analogue, Acts as Multifunctional Prodrug That Inhibits Tumor Growth and Metastasis” (J Med Chem, 2018)
Active and inactive are the calls of the source. The rule behind the calls is not given here.

Key:
[1] = Volume of distribution at steady state in male Beagle dog at 1 mg/kg,iv measured upto 24 hrs; assay type: ADME, organism-based, Canis lupus familiaris; details: in vivo, read-out: Vdss
[2] = Toxicity in Beagle dog assessed as effect on respiratory intensity at 1 to 4 mg/kg,iv; assay type: organism-based, Canis lupus familiaris; details: in vivo, dose 1-4 mg/kg
[3] = Toxicity in female Sprague-Dawley rat assessed as maximal non-toxic dose at iv administration; assay type: organism-based; details: in vivo, read-out: MNTD
[4] = Stability in dog plasma assessed as compound remaining at 40 uM incubated for 6 hrs; assay type: ADME, cell-free, Canis lupus familiaris
[5] = Half life in rat at 8 mg/kg,iv measured upto 24 hrs; assay type: ADME, organism-based; details: in vivo
[6] = Tmax in Beagle dog at 1 mg/kg,iv measured upto 24 hrs; assay type: ADME, organism-based, Canis lupus familiaris; details: in vivo
[7] = AUC (0-infinity) in Beagle dog at 4 mg/kg,iv measured upto 24 hrs; assay type: ADME, organism-based, Canis lupus familiaris; set-up: time < 24 hrs, dose 4 mg/kg, route iv; details: in vivo
In short: (§1)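 Single iv dose: rats 2, 4 or 8 mg/kg by intravenous injection; Beagle dogs 1, 2 or 4 mg/kg by intravenous infusion. Plasma concentration–time data were analysed by sex and pooled. Reported parameters: Cmax, Tmax, AUC0−t, AUC0−∞, MRT0−∞, t1/2, CL, Vss, given as mean ± SD.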

4T1 [8] = assay: Antitumor activity against mouse 4T1 cells implanted in BALB/c mouse assessed as decrease in tumor MMP2 expression level at 5 to 20 mg/kg,iv administrated once per week for 4 weeks by western blot assay; assay type: functional, organism-based; details: dose 5-20 mg/kg
In short: (§2)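 4T1 fat-pad model in BALB/c mice, iv once weekly for 4 weeks; MMP9, MMP2 and NOD1 in spleen, lung and tumour by western blot, β-actin loading control; bands averaged over five mice per group, representative of two independent experiments.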

4T1 [9] = assay: Antitumor activity against mouse 4T1 cells xenografted with BALB/c mouse assessed as decrease in tumor volume at 10 mg/kg,iv administrated once per week for 4 weeks; assay type: functional, organism-based
In short: (§3)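 4T1 cells injected into the mammary fat pad of BALB/c mice; iv saline vehicle or 5, 10 or 20 mg/kg once weekly for 4 weeks; body weight, tumour volume, tumour weight, lung metastatic nodule count and metastasis score recorded; n = 10, mean ± SEM, ANOVA and Student's t test.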

[10] = Stability in human plasma assessed as compound remaining at 1 uM incubated for 6 hrs; assay type: ADME, cell-free
[11] = AUC (0-t) in female rat at 4 mg/kg,iv measured upto 24 hrs; assay type: ADME, organism-based; set-up: time < 24 hrs, dose 4 mg/kg, route iv; details: in vivo; in short: as §1
4T1 [12] = assay: Antitumor activity against mouse 4T1 cells implanted in BALB/c mouse assessed as decrease in S100A8 mRNA expression in lung at 20 mg/kg,iv administrated qd for 2 days by qRT-PCR analysis; assay type: functional, organism-based; details: time 2.0 day
In short: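 Day 19 after 4T1 implantation, mice randomised into five groups; iv vehicle or 20 mg/kg plus ip C12-iE-DAP (50 μg/mouse) and MDP (100 μg/mouse) once daily for 2 days; killed after 48 h; lung mRNA for MMP8, MMP9, PROK2, S100A8, S100A9 and IL-1β by qPCR; mean ± SEM.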

[13] = AUC (0-t) in Beagle dog at 1 mg/kg,iv measured upto 24 hrs; assay type: ADME, organism-based, Canis lupus familiaris; set-up: dose 1 mg/kg, time < 24 hrs, route iv; details: in vivo; in short: as §1
[14] = Volume of distribution at steady state in male Beagle dog at 4 mg/kg,iv measured upto 24 hrs; assay type: ADME, organism-based, Canis lupus familiaris; details: in vivo, read-out: Vdss
[15] = Half life in female rat at 2 mg/kg,iv measured upto 24 hrs; assay type: ADME, organism-based; details: in vivo
[16] = Volume of distribution at steady state in rat at 4 mg/kg,iv measured upto 24 hrs; assay type: ADME, organism-based; details: in vivo, read-out: Vdss
[17] = AUC (0-t) in mouse plasma implanted with mouse 4T1 cells at 10 mg/kg,iv measured upto 72 hrs; assay type: ADME, organism-based; set-up: dose 10 mg/kg, time < 72 hrs, route iv
In short: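 4T1 tumor-bearing mice (4T1 cells implanted in the mammary fat pad) received a single iv dose of 10 mg/kg. Plasma and tumor tissue were sampled up to 72 h, with n = 6. Levels of parent and of released docetaxel were measured. AUC came from noncompartmental analysis, reported as mean ± SD.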

[18] = Volume of distribution at steady state in Beagle dog at 4 mg/kg,iv measured upto 24 hrs; assay type: ADME, organism-based, Canis lupus familiaris; details: in vivo, read-out: Vdss
[19] = Half life in male rat at 4 mg/kg,iv measured upto 24 hrs; assay type: ADME, organism-based; details: in vivo
Cytochrome P450 2C19 = Cytochrome P450 2C19 (Homo sapiens, UniProt P33261); assay: Inhibition of CYP2C19 in human liver microsomes using probe substrate at 0.1 to 100 uM in presence of NADPH; assay type: ADME, Microsome; details: dose 0.1-100 µM
[20] = AUC (0-t) in male Beagle dog at 2 mg/kg,iv measured upto 24 hrs; assay type: ADME, organism-based, Canis lupus familiaris; set-up: dose 2 mg/kg, time < 24 hrs, route iv; details: in vivo; in short: as §1
Cytochrome P450 1A2 = Cytochrome P450 1A2 (Homo sapiens, UniProt P05177); assay: Inhibition of CYP1A2 in human liver microsomes using probe substrate at 0.1 to 100 uM in presence of NADPH; assay type: ADME, Microsome; details: dose 0.1-100 µM
4T1 [21] = assay: Antitumor activity against mouse 4T1 cells xenografted with BALB/c mouse assessed as decrease in tumor weight at 10 mg/kg,iv administrated once per week for 4 weeks; assay type: functional, organism-based; in short: as §3
[22] = Volume of distribution at steady state in Beagle dog at 2 mg/kg,iv measured upto 24 hrs; assay type: ADME, organism-based, Canis lupus familiaris; details: in vivo, read-out: Vdss
[23] = Clearance in male rat at 8 mg/kg,iv measured upto 24 hrs; assay type: ADME, organism-based; details: in vivo
In short: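 Rats were given a single iv injection at 2, 4 or 8 mg/kg. Plasma parent drug and released docetaxel were followed over time. Cmax, Tmax, AUC, MRT, t1/2, CL and Vss were reported for males, females and all animals combined.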

[24] = Drug metabolism in rat hepatocytes assessed as MDA-205 metabolite formation at 20 uM incubated for 180 mins; assay type: ADME, cell-based, Hepatocyte; details: 3 h
[25] = Volume of distribution at steady state in female Beagle dog at 4 mg/kg,iv measured upto 24 hrs; assay type: ADME, organism-based, Canis lupus familiaris; details: in vivo, read-out: Vdss
[26] = Volume of distribution at steady state in female rat at 8 mg/kg,iv measured upto 24 hrs; assay type: ADME, organism-based; details: in vivo, read-out: Vdss
[27] = AUC (0-infinity) in rat at 4 mg/kg,iv measured upto 24 hrs; assay type: ADME, organism-based; set-up: dose 4 mg/kg, time < 24 hrs, route iv; details: in vivo; in short: as §1
4T1 [28] = assay: Antitumor activity against mouse 4T1 cells implanted in BALB/c mouse assessed as decrease in lung MMP2 expression level at 5 to 20 mg/kg,iv administrated once per week for 4 weeks by western blot assay; assay type: functional, organism-based; details: dose 5-20 mg/kg; in short: as §2
[29] = Tmax in mouse plasma implanted with mouse 4T1 cells at 5.7 mg/kg,iv measured upto 72 hrs; assay type: ADME, organism-based
4T1 [30] = assay: Antitumor activity against mouse 4T1 cells implanted in BALB/c mouse assessed as increase in tumor NOD1 expression level at 5.7 mg/kg,iv administrated once per week for 4 weeks by western blot assay; assay type: functional, organism-based
In short: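 Tumour-bearing BALB/c mice (4T1 cells into mammary fat pad) given iv saline vehicle or test agents once weekly for 4 weeks. Tumours excised and probed by western blot for MMP9, MMP2 and NOD1, β-actin as loading control. Bands averaged over five mice per group; representative of two independent experiments.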

4T1 [31] = assay: Antitumor activity against mouse 4T1 cells implanted in BALB/c mouse assessed as decrease in lung metastasis at 5.7 mg/kg,iv administrated once per week for 4 weeks in presence of MDA-205 by H and E staining based assay; assay type: functional, organism-based
In short: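 BALB/c mice bearing orthotopic mammary fat pad 4T1 tumors, dosed iv weekly for 4 weeks with saline vehicle as control. Lung sections stained with hematoxylin and eosin and examined by light microscopy at 40× for metastasis, inflammatory infiltration and alveolar wall thickening.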

[32] = Half life in mouse plasma implanted with mouse 4T1 cells at 5.7 mg/kg,iv measured upto 72 hrs; assay type: ADME, organism-based

Sequence of Cytochrome P450 2C19 (P33261 whole entry): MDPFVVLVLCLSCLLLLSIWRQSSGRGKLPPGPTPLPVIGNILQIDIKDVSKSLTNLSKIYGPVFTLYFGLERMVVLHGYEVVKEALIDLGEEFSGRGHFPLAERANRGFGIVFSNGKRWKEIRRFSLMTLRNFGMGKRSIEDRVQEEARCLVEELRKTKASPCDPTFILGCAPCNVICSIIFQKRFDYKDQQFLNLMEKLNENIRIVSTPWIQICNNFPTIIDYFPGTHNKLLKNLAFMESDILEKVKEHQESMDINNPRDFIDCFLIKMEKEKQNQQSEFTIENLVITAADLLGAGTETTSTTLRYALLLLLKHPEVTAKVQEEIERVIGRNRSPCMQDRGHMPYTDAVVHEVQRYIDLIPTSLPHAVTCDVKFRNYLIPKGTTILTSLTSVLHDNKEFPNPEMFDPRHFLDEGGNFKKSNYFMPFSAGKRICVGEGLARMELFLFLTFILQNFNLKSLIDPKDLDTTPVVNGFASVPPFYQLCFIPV
Sequence of Cytochrome P450 1A2 (P05177 whole entry): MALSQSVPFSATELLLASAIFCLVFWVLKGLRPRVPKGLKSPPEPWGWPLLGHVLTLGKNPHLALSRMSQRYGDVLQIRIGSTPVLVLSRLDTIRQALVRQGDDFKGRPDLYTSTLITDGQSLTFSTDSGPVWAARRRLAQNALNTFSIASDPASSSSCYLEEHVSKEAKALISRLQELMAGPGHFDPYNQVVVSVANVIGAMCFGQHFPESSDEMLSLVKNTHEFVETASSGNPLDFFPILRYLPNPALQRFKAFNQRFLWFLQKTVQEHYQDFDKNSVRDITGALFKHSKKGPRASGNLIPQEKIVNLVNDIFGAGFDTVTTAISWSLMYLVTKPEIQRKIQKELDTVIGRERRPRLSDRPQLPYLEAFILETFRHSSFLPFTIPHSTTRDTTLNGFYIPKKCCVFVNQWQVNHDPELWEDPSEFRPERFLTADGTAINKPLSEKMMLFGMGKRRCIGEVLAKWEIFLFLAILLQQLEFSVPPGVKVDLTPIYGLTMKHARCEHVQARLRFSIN

CC(=O)O[C@@]12CO[C@@H]1C[C@H](O)[C@@]1(C)C(=O)[C@H](O)C3=C(C)[C@@H](OC(=O)[C@H](OC(=O)CCC(=O)NCCCC[C@H](NC(=O)CC[C@@H](NC(=O)[C@H](C)NC(=O)/C=C/c4ccc(F)cc4Cl)C(N)=O)C(=O)O)[C@@H](NC(=O)OC(C)(C)C)c4ccccc4)C[C@@](O)([C@@H](OC(=O)c4ccccc4)[C@H]21)C3(C)C
Vd [1]: 0.134 L/kg | Activity [2]: Non-Toxic | NOAEL [3]: 2 mg/kg | Stability [4]: Stable | half-life [5]: 18.3 min | Tmax [6]: 30 min | AUC(0-inf) [7]: 17300 ng·h/mL | Activity (4T1 [8]): inactive | Activity (4T1 [9]): Active | Stability [10]: Stable | AUC(0-t) at 24 h [11]: 13000 ng·h/mL | Activity (4T1 [12]): Active | AUC(0-t) at 24 h [13]: 1590 ng·h/mL | Vd [14]: 0.075 L/kg | half-life [15]: 6.6 min | Vd [16]: 0.076 L/kg | AUC(0-t) at 72 h [17]: 3.33 µM·h | Vd [18]: 0.08 L/kg | half-life [19]: 10.7 min | inhibition (INH) (Cytochrome P450 2C19): Not Active | AUC(0-t) at 24 h [20]: 4840 ng·h/mL | inhibition (INH) (Cytochrome P450 1A2): Not Active | Activity (4T1 [21]): Active | Vd [22]: 0.083 L/kg | clearance [23]: 2.55 mL/min/kg | Drug metabolism [24]: Metabolite_Detected | Vd [25]: 0.087 L/kg | Vd [26]: 0.095 L/kg | AUC(0-inf) [27]: 16900 ng·h/mL | Activity (4T1 [28]): inactive

CC(=O)O[C@@]12CO[C@@H]1C[C@H](O)[C@@]1(C)C(=O)[C@H](O)C3=C(C)[C@@H](OC(=O)[C@H](O)[C@@H](NC(=O)OC(C)(C)C)c4ccccc4)C[C@@](O)([C@@H](OC(=O)c4ccccc4)[C@H]21)C3(C)C [DOCETAXEL ANHYDROUS]
Tmax [29]: 1.8 min | Activity (4T1 [30]): inactive | Activity (4T1 [31]): Active | half-life [32]: 217 min
